Laboratory results published in ChEMBL document CHEMBL5705906 (Nat Commun, 2017).
Activity calls are given as the source filed them. The rule behind the calls is not given here.

What was measured:
BaF3 [1] = experiment: Inhibition of EGFR-C797S/T790M/del19 mutant in mouse BaF3 cells assessed as reduction in EGFR phosphorylation incubated for 6 hrs by Western blotting analysis; assay type: cell-based
PC-9 [2] = experiment: Inhibition of EGFR T790M/del19 mutant in human PC-9 cells assessed as reduction in EGFR phosphorylation at 10 to 1000 nM by Western blotting analysis; assay type: cell-based; conditions: dose 10-1000 nM
[3] = Cytotoxicity against mouse Ba/F3 EGFR-Del19/T790M/C797S cells assessed as inhibition of cell viability by measuring fold change at 30 nM incubated for 72 hrs in presence of cetuximab by CellTiter-Glo assay relative to AP26113-analog alone; assay type: functional
BaF3 [4] = experiment: Inhibition of EGFR-C797S/T790M/L858R mutant in mouse BaF3 cells assessed as inhibition of S6 phosphorylation at 10 to 1000 nM incubated for 6 hrs by Western blotting analysis; assay type: cell-based; conditions: dose 10-1000 nM
Method in brief: (§1)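 Ba/F3 cells expressing EGFR-L858R-series mutants treated with inhibitors for 6 h. SDS lysates quantified by BCA, run on SDS-PAGE and blotted to PVDF. Probed for phospho-EGFR (Tyr1068), total EGFR and downstream phospho-proteins.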

[5] = system: Epidermal growth factor receptor (Homo sapiens), P00533 [UNDEFINED MUTATION]; conditions: MGH121, dose 10-1000 nM
BaF3 [6] = assay type: cell-based; conditions: Mus musculus, dose 10-1000 nM, time 6.0 hrs
BaF3 [7] = experiment: Inhibition of EGFR-T790M/del19 mutant in mouse BaF3 cells assessed as inhibition of EGFR phosphorylation at 10 to 1000 nM incubated for 6 hrs by Western blotting analysis; assay type: cell-based; conditions: dose 10-1000 nM
Method in brief: (§2)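 Ba/F3 cells carrying the stated EGFR mutant were made IL-3-independent after 1 week of 7 µM blasticidin selection. They were grown in low-glucose DMEM with 10% FBS and exposed to inhibitor for 6 h. Cells were washed in cold PBS, lysed in SDS buffer (100 mM Tris, 1% SDS, 10% glycerol) and boiled 5 min. Protein was measured by BCA, run on SDS-PAGE, transferred to PVDF, blocked in 5% BSA or milk/TBS-T, and immunoblotted.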

BaF3 [8] = assay type: cell-based; conditions: Mus musculus, dose 10-1000 nM, time 6.0 hrs; remark: listed apart in the source
[9] = system: Epidermal growth factor receptor (Homo sapiens), P00533 [UNDEFINED MUTATION]; conditions: PC-9, dose 10-1000 nM
[10] = system: Epidermal growth factor receptor (Homo sapiens), P00533 [UNDEFINED MUTATION]; conditions: PC-9, dose 10-1000 nM; remark: listed apart in the source
BaF3 [11] = assay type: cell-based; conditions: Mus musculus, dose 10-1000 nM, time 6.0 hrs; remark: listed apart in the source
BaF3 [12] = experiment: Inhibition of EGFR-del19 mutant in mouse BaF3 cells assessed as inhibition of S6 phosphorylation at 10 to 1000 nM incubated for 6 hrs by Western blotting analysis; assay type: cell-based; conditions: dose 10-1000 nM; method in brief: as §2
[13] = system: Epidermal growth factor receptor (Homo sapiens), P00533 [UNDEFINED MUTATION]; conditions: PC-9, dose 10-1000 nM; remark: listed apart in the source
BaF3 [14] = experiment: Inhibition of EGFR-T790M/del19 mutant in mouse BaF3 cells assessed as inhibition of S6 phosphorylation at 10 to 1000 nM incubated for 6 hrs by Western blotting analysis; assay type: cell-based; conditions: dose 10-1000 nM; method in brief: as §2
BaF3 [15] = assay type: cell-based; conditions: Mus musculus, dose 10-1000 nM, time 6.0 hrs; remark: listed apart in the source
BaF3 [16] = experiment: Inhibition of EGFR-C797S/T790M/del19 mutant in mouse BaF3 cells assessed as reduction in Akt phosphorylation incubated for 6 hrs by Western blotting analysis; assay type: cell-based
[17] = system: Epidermal growth factor receptor (Homo sapiens), P00533 [UNDEFINED MUTATION]; conditions: PC-9, dose 10-1000 nM; remark: listed apart in the source
PC-9 [18] = experiment: Inhibition of EGFR T790M/del19 mutant in human PC-9 cells assessed as reduction in S6 phosphorylation at 10 to 1000 nM by Western blotting analysis; assay type: cell-based; conditions: dose 10-1000 nM
[19] = system: Epidermal growth factor receptor (Homo sapiens), P00533 [UNDEFINED MUTATION]; conditions: MGH121, dose 10-1000 nM; remark: listed apart in the source
PC-9 [20] = experiment: Inhibition of EGFR T790M/del19 mutant in human PC-9 cells assessed as reduction in ERK phosphorylation at 10 to 1000 nM by Western blotting analysis; assay type: cell-based; conditions: dose 10-1000 nM
[21] = system: Epidermal growth factor receptor (Homo sapiens), P00533 [UNDEFINED MUTATION]; conditions: PC-9, dose 10-1000 nM; remark: listed apart in the source
PC-9 [22] = experiment: Inhibition of EGFR T790M/del19 mutant in human PC-9 cells assessed as reduction in Akt phosphorylation at 10 to 1000 nM by Western blotting analysis; assay type: cell-based; conditions: dose 10-1000 nM
BaF3 [23] = experiment: Inhibition of EGFR-T790M/del19 mutant in mouse BaF3 cells assessed as inhibition of Akt phosphorylation at 10 to 1000 nM incubated for 6 hrs by Western blotting analysis; assay type: cell-based; conditions: dose 10-1000 nM; method in brief: as §2
[24] = system: Epidermal growth factor receptor (Homo sapiens), P00533 [UNDEFINED MUTATION]; conditions: PC-9, dose 10-1000 nM; remark: listed apart in the source
[25] = system: Epidermal growth factor receptor (Homo sapiens), P00533 [UNDEFINED MUTATION]; conditions: MGH121, dose 10-1000 nM; remark: listed apart in the source
[26] = system: Epidermal growth factor receptor (Homo sapiens), P00533 [UNDEFINED MUTATION]; conditions: MGH121, dose 10-1000 nM; remark: listed apart in the source
BaF3 [27] = experiment: Inhibition of EGFR-C797S/T790M/L858R mutant expressed in mouse BaF3 cells assessed as inhibition of ERK phosphorylation at 10 to 1000 nM incubated for 6 hrs by Western blotting analysis; assay type: cell-based; conditions: dose 10-1000 nM; method in brief: as §1
BaF3 [28] = experiment: Inhibition of EGFR-del19 mutant in mouse BaF3 cells assessed as inhibition of ERK phosphorylation at 10 to 1000 nM incubated for 6 hrs by Western blotting analysis; assay type: cell-based; conditions: dose 10-1000 nM; method in brief: as §2
[29] = system: Epidermal growth factor receptor (Homo sapiens), P00533 [UNDEFINED MUTATION]; conditions: PC-9, dose 10-1000 nM; remark: listed apart in the source
BaF3 [30] = experiment: Inhibition of EGFR-C797S/T790M/del19 mutant in mouse BaF3 cells assessed as reduction in ERK phosphorylation incubated for 6 hrs by Western blotting analysis; assay type: cell-based
BaF3 [31] = experiment: Inhibition of EGFR-C797S/T790M/del19 mutant in mouse BaF3 cells assessed as reduction in S6 phosphorylation incubated for 6 hrs by Western blotting analysis; assay type: cell-based; method in brief: as §2
BaF3 [32] = experiment: Inhibition of EGFR-del19 mutant in mouse BaF3 cells assessed as inhibition of Akt phosphorylation at 10 to 1000 nM incubated for 6 hrs by Western blotting analysis; assay type: cell-based; conditions: dose 10-1000 nM; method in brief: as §2
[33] = Cytotoxicity against mouse Ba/F3 EGFR-Del19/T790M/C797S cells assessed as inhibition of cell viability incubated for 72 hrs by CellTiter-Glo assay; assay type: functional, cell-based
[34] = system: Epidermal growth factor receptor (Homo sapiens), P00533 [UNDEFINED MUTATION]; conditions: PC-9, dose 10-1000 nM; remark: listed apart in the source
BaF3 [35] = experiment: Inhibition of EGFR-C797S/T790M/L858R mutant in mouse BaF3 cells assessed as inhibition of EGFR phosphorylation at 10 to 1000 nM incubated for 6 hrs by Western blotting analysis; assay type: cell-based; conditions: dose 10-1000 nM; method in brief: as §1
BaF3 [36] = experiment: Inhibition of EGFR-C797S/T790M/L858R mutant expressed in mouse BaF3 cells assessed as inhibition of Akt phosphorylation at 10 to 1000 nM incubated for 6 hrs by Western blotting analysis; assay type: cell-based; conditions: dose 10-1000 nM; method in brief: as §1
BaF3 [37] = experiment: Inhibition of EGFR-T790M/del19 mutant in mouse BaF3 cells assessed as inhibition of ERK phosphorylation at 10 to 1000 nM incubated for 6 hrs by Western blotting analysis; assay type: cell-based; conditions: dose 10-1000 nM; method in brief: as §2

Sequence of Epidermal growth factor receptor (Homo sapiens), P00533 [UNDEFINED MUTATION] (P00533 whole entry, looked up, stated change not applied): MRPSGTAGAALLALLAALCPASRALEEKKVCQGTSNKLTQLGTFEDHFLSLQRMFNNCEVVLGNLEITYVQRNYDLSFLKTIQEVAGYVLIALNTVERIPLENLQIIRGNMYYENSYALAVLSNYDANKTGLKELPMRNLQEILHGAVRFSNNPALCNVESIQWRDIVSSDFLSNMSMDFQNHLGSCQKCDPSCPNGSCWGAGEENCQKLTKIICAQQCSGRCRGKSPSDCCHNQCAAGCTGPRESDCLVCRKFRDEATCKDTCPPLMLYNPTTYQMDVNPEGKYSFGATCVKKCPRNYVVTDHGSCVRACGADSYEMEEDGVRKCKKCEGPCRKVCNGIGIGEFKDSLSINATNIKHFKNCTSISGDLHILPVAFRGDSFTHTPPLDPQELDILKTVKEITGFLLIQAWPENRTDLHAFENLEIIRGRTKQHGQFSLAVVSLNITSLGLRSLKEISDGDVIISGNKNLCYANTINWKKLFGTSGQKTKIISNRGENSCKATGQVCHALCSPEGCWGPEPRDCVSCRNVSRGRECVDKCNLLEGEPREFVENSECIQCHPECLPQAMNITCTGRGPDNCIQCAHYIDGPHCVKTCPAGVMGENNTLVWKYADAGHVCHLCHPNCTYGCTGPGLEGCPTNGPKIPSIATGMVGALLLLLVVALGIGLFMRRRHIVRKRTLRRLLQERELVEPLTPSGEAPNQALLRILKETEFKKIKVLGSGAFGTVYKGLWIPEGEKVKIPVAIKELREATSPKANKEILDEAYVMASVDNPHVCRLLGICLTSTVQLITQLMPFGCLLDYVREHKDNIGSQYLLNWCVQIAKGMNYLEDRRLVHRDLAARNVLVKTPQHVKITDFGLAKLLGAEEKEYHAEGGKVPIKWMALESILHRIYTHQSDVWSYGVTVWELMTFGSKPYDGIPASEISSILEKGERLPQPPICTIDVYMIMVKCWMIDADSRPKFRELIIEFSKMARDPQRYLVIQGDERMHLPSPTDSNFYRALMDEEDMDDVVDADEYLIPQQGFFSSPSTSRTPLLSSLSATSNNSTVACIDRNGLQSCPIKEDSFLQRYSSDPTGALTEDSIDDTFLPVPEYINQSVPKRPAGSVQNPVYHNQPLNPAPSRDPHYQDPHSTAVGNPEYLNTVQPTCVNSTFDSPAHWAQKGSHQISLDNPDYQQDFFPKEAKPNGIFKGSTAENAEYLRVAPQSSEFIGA

- inhibition [5]: Active
- inhibition [9]: Active
- inhibition [10]: Active
- inhibition [13]: Active
- inhibition [17]: Active
- inhibition [19]: Active
- inhibition [21]: Active
- inhibition [24]: Active
- inhibition [25]: Active
- inhibition [26]: Active
- inhibition [29]: Active
- inhibition [34]: Active
SMILES: COc1cc(N2CCC(N(C)C)CC2)ccc1Nc1ncc(Cl)c(Nc2ccccc2P(C)(C)=O)n1
- inhibition (BaF3 [1]): Active
- inhibition (PC-9 [2]): Active
- fold change (FC) [3]: ~3
- inhibition (BaF3 [4]): Active
- inhibition (BaF3 [6]): Active
- inhibition (BaF3 [7]): Active
- inhibition (BaF3 [8]): Active
- inhibition (BaF3 [11]): Active
- inhibition (BaF3 [12]): Active
- inhibition (BaF3 [14]): Active
- inhibition (BaF3 [15]): Active
- inhibition (BaF3 [16]): Active
- inhibition (PC-9 [18]): Active
- inhibition (PC-9 [20]): Active
- inhibition (PC-9 [22]): Active
- inhibition (BaF3 [23]): Active
- inhibition (BaF3 [27]): Active
- inhibition (BaF3 [28]): Active
- inhibition (BaF3 [30]): Active
- inhibition (BaF3 [31]): Active
- inhibition (BaF3 [32]): Active
- IC50 [33]: 59.1 nM
- inhibition (BaF3 [35]): Active
- inhibition (BaF3 [36]): Active
- inhibition (BaF3 [37]): Active
